Measurements: paper PMC10925177 (bioRxiv, 2024)

Assays:
[1] = biological target: T1, G9a (Homo sapiens, UniProt Q96KQ7); assay: G9a radioactive methyltransferase assay; assay type: biochemical; details: indicated concentrations, duplicate (Figure 4B)
T1 sequence (Q96KQ7 1-1210): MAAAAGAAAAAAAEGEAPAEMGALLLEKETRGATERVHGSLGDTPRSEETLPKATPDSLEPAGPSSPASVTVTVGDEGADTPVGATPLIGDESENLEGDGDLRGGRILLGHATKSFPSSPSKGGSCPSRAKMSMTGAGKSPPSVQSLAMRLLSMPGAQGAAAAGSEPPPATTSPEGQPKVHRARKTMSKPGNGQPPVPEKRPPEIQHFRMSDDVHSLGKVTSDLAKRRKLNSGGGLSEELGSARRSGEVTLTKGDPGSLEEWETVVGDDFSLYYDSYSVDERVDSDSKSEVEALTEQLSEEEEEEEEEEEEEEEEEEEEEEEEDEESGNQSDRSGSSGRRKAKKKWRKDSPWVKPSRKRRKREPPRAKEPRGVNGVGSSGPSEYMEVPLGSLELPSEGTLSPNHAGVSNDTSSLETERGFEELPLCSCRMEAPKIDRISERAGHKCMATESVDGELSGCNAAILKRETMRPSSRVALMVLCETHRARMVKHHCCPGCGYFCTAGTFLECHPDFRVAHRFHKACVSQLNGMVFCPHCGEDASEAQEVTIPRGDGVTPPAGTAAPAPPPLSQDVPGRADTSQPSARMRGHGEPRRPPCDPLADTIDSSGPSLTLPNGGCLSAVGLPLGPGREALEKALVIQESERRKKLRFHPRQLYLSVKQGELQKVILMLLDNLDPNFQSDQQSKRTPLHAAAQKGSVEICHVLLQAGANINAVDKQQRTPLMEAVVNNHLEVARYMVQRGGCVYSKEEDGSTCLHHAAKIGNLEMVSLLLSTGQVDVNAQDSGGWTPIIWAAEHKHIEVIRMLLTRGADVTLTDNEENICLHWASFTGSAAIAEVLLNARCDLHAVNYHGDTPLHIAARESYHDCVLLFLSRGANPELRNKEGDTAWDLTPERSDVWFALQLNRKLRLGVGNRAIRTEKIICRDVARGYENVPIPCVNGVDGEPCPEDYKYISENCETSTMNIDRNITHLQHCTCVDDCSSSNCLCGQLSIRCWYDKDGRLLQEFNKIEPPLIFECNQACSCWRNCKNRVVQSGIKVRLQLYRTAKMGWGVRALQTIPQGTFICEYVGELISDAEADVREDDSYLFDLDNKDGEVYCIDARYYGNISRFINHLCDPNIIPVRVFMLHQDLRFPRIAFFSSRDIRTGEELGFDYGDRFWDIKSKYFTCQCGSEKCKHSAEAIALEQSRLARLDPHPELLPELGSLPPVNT
Method in brief: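 Enzyme activity was measured with a radioisotope-based MT HotSpot methyltransferase assay run by a contract laboratory. Test compounds were run at the indicated concentrations, in duplicate. Data are mean ± SD of the two duplicate experiments.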

[2] = test system: panel of 21 protein methyltransferases; assay: Selectivity panel, radioactive methyltransferase assays; assay type: biochemical; details: 10 μM compound, duplicate
Method in brief: (§1)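 The selectivity screen covered 21 protein methyltransferases in radioisotope-based MT HotSpot methyltransferase assays run by a contract laboratory. Test compound was at 10 μM. Each assay was run in duplicate and reported as mean ± SD of the two replicates.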

[3] = biological target: T2, SET7/9 (Homo sapiens, UniProt Q8WTS6); assay: Radioactive methyltransferase assay, SET7/9; assay type: biochemical; details: 10 μM compound
T2 sequence (Q8WTS6 1-366): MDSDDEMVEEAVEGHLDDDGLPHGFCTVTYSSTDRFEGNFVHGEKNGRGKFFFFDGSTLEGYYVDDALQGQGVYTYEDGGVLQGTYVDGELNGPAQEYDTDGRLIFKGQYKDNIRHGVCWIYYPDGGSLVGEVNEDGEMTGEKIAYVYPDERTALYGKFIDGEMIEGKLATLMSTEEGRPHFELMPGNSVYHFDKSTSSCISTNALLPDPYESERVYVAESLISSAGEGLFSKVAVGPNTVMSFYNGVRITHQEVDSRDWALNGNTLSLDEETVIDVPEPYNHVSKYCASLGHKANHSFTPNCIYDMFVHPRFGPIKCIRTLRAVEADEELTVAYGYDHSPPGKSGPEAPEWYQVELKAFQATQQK
Method in brief: as §1

[4] = biological target: EZH2 (Homo sapiens, UniProt Q15910); assay: Western blot of EZH2 protein level in 22Rv1 cells; assay type: cell-based; details: indicated concentration, 24 h, WB
[5] = biological target: T2, SET7/9; assay: Western blot of SET7/9 protein level in 22Rv1 cells; assay type: cell-based; details: indicated concentration, 24 h, WB
Method in brief: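 22Rv1 cells were treated with the test compound at the indicated concentrations for 24 h. Cells were lysed in RIPA containing protease inhibitor cocktail, and protein was resolved by SDS-PAGE and transferred to PVDF. Primary antibody was applied overnight at 4 °C, with β-actin as loading control. Blots are representative of two independent experiments.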

[6] = test system: GLP mRNA; assay: RT-qPCR of GLP mRNA in H1299 cells; assay type: cell-based; details: 3 μM, 24 h, normalized to DMSO
Method in brief: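 H1299 cells were treated with DMSO or test compound at 3 μM for 24 h. Total RNA was extracted and reverse-transcribed to cDNA. qPCR used gene-specific primers for G9a and GLP, and a GAPDH primer set was included.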

[7] = Mouse PK study, single IP administration; assay type: in vivo; details: C57BL/6 mice

Sequence of EZH2 (Q15910 whole entry): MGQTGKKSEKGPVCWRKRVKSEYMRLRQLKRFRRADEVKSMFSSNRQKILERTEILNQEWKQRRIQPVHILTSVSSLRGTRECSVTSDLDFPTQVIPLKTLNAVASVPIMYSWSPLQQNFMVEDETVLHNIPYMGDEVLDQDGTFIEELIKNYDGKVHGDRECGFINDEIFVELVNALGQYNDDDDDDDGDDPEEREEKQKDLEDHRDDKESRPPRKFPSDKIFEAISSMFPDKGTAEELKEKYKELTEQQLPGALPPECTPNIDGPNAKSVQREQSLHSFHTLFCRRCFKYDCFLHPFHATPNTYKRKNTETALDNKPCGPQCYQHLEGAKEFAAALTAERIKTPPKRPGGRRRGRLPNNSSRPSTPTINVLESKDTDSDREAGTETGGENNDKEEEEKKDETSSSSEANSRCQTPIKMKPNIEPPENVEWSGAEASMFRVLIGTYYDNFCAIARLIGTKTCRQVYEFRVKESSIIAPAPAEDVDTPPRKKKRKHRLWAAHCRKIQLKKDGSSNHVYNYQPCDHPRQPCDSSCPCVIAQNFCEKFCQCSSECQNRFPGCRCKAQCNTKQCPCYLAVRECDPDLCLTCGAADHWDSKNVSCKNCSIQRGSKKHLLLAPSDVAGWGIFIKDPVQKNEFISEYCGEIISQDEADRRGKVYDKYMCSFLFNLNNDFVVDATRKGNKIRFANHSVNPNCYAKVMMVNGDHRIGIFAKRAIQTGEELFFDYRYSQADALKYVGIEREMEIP

COc1cc2c(NC3CCN(CCCC(=O)NCCCCCCCCCCCC(=O)N[C@H](C(=O)N4C[C@H](O)C[C@H]4C(=O)NCc4ccc(-c5scnc5C)cc4)C(C)(C)C)CC3)nc(N3CCC(F)(F)CC3)nc2cc1OCCCN1CCCC1 [Compound 10, (2S,4R)-1-((S)-2-(12-(4-(4-((2-(4,4-difluoropiperidin-1-yl)-6-methoxy-7-(3-(pyrrolidin-1-yl)propoxy)quinazolin-4-yl)amino)piperidin-1-yl)butanamido)dodecanamido)-3,3-dimethylbutanoyl)-4-hydroxy-N-(4-(4-methylthiazol-5-yl)benzyl)pyrrolidine-2-carboxamide]
inhibition of G9a enzymatic activity [1]: similarly inhibited | inhibition of panel methyltransferases [2]: ≤ 50% | inhibition of SET7/9 [3]: moderately inhibited | EZH2 degradation [4]: cannot induce the degradation | SET7/9 degradation [5]: cannot induce the degradation | mRNA levels of GLP [6]: did not significantly alter | Cmax ([7]; IP, 50 mg/kg, plasma, HCl salt form): 27 ± 0.6 µM | plasma exposure levels maintained up to 8 h ([7]; IP, 50 mg/kg, up to 8 h): > 5 µM | clinical signs in the PK study ([7]; single IP 50 mg/kg): no clinical signs were observed | tolerability in the PK study ([7]; single IP 50 mg/kg): well tolerated
